Screening data as filed in PubChem BioAssay.
HGIII-sPLA2 inh: Blocks human group III sPLA2 activity; 370,000 tested, 0.56% active; QFRET BODIPY PC-A2 liposome hydrolysis, fluorescence; inhibition, % at 12.2 µM;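 active = inhibition above mean plus 3 SD of compounds lying within the high and low control bounds, cut at about 19% in these data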;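 also: 0% = median of test compound wells and 100% = no enzyme DMSO wells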
Arr AP2 block: blocks beta-arrestin peptide binding to AP2 adaptin | 340,000 tested, 0.31% active | FITC-arrestin peptide / GST-AP2 beads, flow cytometry; AP2 beta2 appendage carries R879A mutation | AID 504490 | inhibition, % at 10 µM;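 active = inhibition above a set limit, near 3 SD of compounds lacking own fluorescence, cut at about 54% in these data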;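 also: plate controls were DMSO wells for no effect and 5 µM unlabelled arrestin peptide for full effect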
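System: GST-tagged AP2 beta2-adaptin appendage (R879A) on 4 µm glutathione beads / Reagent: FITC-arrestin peptide, 50 nM / Detection: HyperCyt-sampled flow cytometry, FL1 channel, ex 488/em 535 nm / Timing: 12 min plus 1 h, RT / Buffer or medium: PBS plus Tween 20 (0.05%) and BSA (0.1%)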
M18AAP inhibitor: blocks P. falciparum M18 aspartyl aminopeptidase | recombinant PfM18AAP, H-Glu-NHMec fluorogenic cleavage | inhibition, % at 7.35 µM | 290,000 tested, 1.2% active | AID 1822;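 active = inhibition above the campaign mean inhibition over all tested compounds plus 3 SD, cut at about 28% in these data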;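 also: 0% = plate median of test compound wells and 100% = 2 mM ZnCl2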
Lipid droplet: modulators of hepatic lipid droplet formation. AML12 mouse hepatocytes, oleate lipid droplets, BODIPY imaging. inhibition, % at 6.5 µM. 240,000 tested, 0.4% active. AID 1656;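 active = lipid droplet intensity inhibited by at least 50%, with more than 500 cells counted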
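Technique: fluorescence imaging, 20x objective, two fields per well / Assay system: AML12 hepatocytes (mouse) / Measure: % inhibition of lipid droplet signal / Doses: 6.5 µM single-point dosing / Incubation: overnight exposure / Reagent: 100 µM oleic acid challenge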
NRP1-CendR mod: modulators of CendR peptide binding to human neuropilin-1; inhibition, % at 25 µM; O14786; FAM-RPARPAR peptide binding to NRP-1, fluorescence polarization; 360,000 tested, 0.85% active;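 active = inhibition or corrected inhibition above about 18%, plus a signal ratio from 0.5 to 1.5, limit read from the data, passing the limit was not always enough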
m5-HT2A agonist: mouse HTR2A agonism via beta-arrestin recruitment; P35363; CHO-K1 mHTR2A beta-arrestin complementation, luminescence; percent of 30 µM serotonin response; activation, % at 7.6 µM; 360,000 tested, 0.66% active; AID 624169;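 active = activation above a run cutoff, the mean activation of all tested compounds plus 3 SD, cut at about 14% in these data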;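 also: 0% = plate median of compound wells and 100% = 30 µM serotonin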
Target sequence (P35363 whole entry, looked up): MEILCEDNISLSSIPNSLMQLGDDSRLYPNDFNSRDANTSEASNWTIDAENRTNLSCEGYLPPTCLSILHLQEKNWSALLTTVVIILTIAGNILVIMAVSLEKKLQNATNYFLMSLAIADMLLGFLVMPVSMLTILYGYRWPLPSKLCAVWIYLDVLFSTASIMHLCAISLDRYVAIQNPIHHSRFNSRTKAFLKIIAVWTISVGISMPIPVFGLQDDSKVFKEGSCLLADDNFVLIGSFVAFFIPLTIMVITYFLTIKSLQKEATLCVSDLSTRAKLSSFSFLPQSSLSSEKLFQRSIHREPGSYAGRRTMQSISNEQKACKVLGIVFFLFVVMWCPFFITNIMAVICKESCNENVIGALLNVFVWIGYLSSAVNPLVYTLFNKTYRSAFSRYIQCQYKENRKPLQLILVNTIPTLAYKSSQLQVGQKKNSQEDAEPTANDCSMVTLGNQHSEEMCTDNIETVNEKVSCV
Numbers without * were called inactive; . = no result shown. Sampled rows, rich in hits. Any-hit rate of the full collection: about 3.3%.

SMILES	HGIII-sPLA2 inh	Arr AP2 block	M18AAP inhibitor	Lipid droplet	NRP1-CendR mod	m5-HT2A agonist
C[C@@]12C(=O)N(CC3CCCO3)CC(=O)N1[C@@H]1c3ccccc3OC[C@@H]1[C@@H]2c1ccccc1 (stereo partly drawn)	9	-17	.	.	4	-5
CC(=O)N(c1ccc2oc(=O)sc2c1)S(=O)(=O)c1ccccc1	-29	3	29*	.	-4	3
CCOC(=O)[C@]12CCCC3=C1N(CCC3)C(=O)[C@@H](CC(=O)N1CCOCC1)C2	5	.	.	.	.	.
Nc1cccc2cccc([N+](=O)[O-])c12	16	22	.	.	1	0
CC(=O)Nc1ccc(CN(C)c2c(C)nc3ccc(C(=O)NCCCn4ccnc4)cn23)cc1	7	.	.	.	2	-2
Cc1nnc(NC(=O)c2cc(S(=O)(=O)N(C)C)ccc2N2CCCC2)s1	4	-4	.	.	23*	3
O=c1ccc2cccc([N+](=O)[O-])c2[nH]1	-2	.	.	.	22*	1
CN(CC(=O)Nc1ccc(Cl)cc1)C(=O)c1ccc(NS(=O)(=O)c2ccc3[nH]c(=O)[nH]c3c2)cc1	-9	7	.	.	6	-9
O=C1CCCN1CCCNc1nc(NCc2cccs2)nc2ccsc12	6	.	.	.	26*	1
O=c1[nH]cnc2c1ncn2C1OC(CO)CC1F (stereo not drawn)	-4	.	.	.	17	1
O=C(Nc1nccs1)C(Br)C(Br)c1ccccc1 (stereo not drawn)	-6	-30	31*	1	6	6
COC(=O)[C@]12C[C@H](CC(=O)N3CCOCC3)C(=O)N(CCC3=CCCCC3)C1=C[C@H](C1CCCC1)O[C@@H]2C	-4	.	.	.	.	.
COC(=O)Cc1nnn2c1[C@@H](C)[C@@H](c1ccccc1Br)OC[C@@H]2c1ccccc1	-2	.	.	.	.	.
CCn1c2ccc(C)cc2c2nnc(NN)nc21	-1	1	11	1	-4	-1
CC(C)N(C(C)C)S(=O)(=O)c1ccc(N2CCc3ccccc3C2)nc1	-14	24	1	-8	30*	-11
O=C(CSc1nccn1Cc1ccc(F)cc1)NC1CCCCC1	-6	.	.	.	25*	-3
Cc1cc(C(=O)Nc2cccc(S(=O)(=O)N3CCCC3)c2)c2ccccc2n1	2	3	.	.	3	-5
CCOc1ccc(S(=O)(=O)N2CCN(C(=O)c3sccc3C)CC2)cc1	8	-4	-18	12	27*	0
C[C@H]1COc2cc(Br)ccc2S(=O)(=O)N1Cc1cn(CC2CCCCC2)nn1	0	.	.	.	.	.
Oc1ccc(C[C@H]2CNC(=S)N2CC2CCCN2C[C@H](Cc2ccc(O)cc2)N2C[C@H](Cc3ccc(O)cc3)N(CC3CCCCCC3)C2=S)cc1 (stereo partly drawn)	-8	6	.	.	3	-6
O=C1CCC/C(=N/NC(=O)c2cc(NS(=O)(=O)c3cccs3)cc(NS(=O)(=O)c3cccs3)c2)C1	-22	-2	30*	0	-20	-5
Cc1cc(N2CCCC2=O)ccc1S(=O)(=O)NC1CCCCC1	-2	2	-11	0	21*	1
Cc1cccc(-n2c(CNC(=O)c3cccc([N+](=O)[O-])c3C)n[nH]c2=S)c1	5	-7	30*	19	10	2
CC[C@@H](C(=O)[C@@H](C)[C@@H](O)[C@H](C)CCc1ccc(C)c(O)c1C(=O)O)[C@H]1O[C@](CC)([C@H]2CC[C@](O)(CC)[C@H](C)O2)C[C@@H]1C	-52	9	0	-20	6	193*
COC(=O)[C@]12C[C@H](CC(=O)N3CCC(c4ccccc4)CC3)C(=O)N(CCC3=CCCCC3)C1=C[C@H](C1CCCC1)O[C@@H]2C	-4	.	.	.	.	.
Nc1cc(-c2ccccc2)nn1Cc1ccccc1	-4	-99	-6	0	41*	2
CC(C)Cn1nc(NC(=O)c2cccs2)c2cc3ccccc3nc21	-1	-7	-15	-11	1	5
COc1ccc(CCNc2ncccc2C#N)cc1OC	3	2	-4	-1	2	6
